Assay results published in ChEMBL document CHEMBL4152207, “Discovery of potent and selective BRD4 inhibitors capable of blocking TLR3-induced acute airway inflammation” (Eur J Med Chem, 2018).
The source made the active and inactive calls. The calls are words filed in the database; no cut-off is given here.

Tests used:
Mus musculus [1] = experiment: Hepatotoxicity in mouse assessed as effect on globulin level at 1 to 50 mg/kg, ip dosed daily for 1 month; format: toxicity, organism-based; conditions: in vivo
Outline: (§1)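 Groups of n = 5 mice were dosed daily at 1-50 mg/kg for one month. Liver function markers (albumin, globulin, ALK, ALT) were measured alongside body weight, blood counts and renal markers.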

[2] = molecular target: Tyrosine-protein kinase Lck (Homo sapiens) (UniProt P06239); experiment: Inhibition of human recombinant LCK using Ulight-Poly GAT[EAY(1:1:1)]n as substrate after 10 mins relative to control; parameters: scale not given: the % may be the effect or the level left
Sequence of Tyrosine-protein kinase Lck (Homo sapiens) (P06239 2-509 limits assumed): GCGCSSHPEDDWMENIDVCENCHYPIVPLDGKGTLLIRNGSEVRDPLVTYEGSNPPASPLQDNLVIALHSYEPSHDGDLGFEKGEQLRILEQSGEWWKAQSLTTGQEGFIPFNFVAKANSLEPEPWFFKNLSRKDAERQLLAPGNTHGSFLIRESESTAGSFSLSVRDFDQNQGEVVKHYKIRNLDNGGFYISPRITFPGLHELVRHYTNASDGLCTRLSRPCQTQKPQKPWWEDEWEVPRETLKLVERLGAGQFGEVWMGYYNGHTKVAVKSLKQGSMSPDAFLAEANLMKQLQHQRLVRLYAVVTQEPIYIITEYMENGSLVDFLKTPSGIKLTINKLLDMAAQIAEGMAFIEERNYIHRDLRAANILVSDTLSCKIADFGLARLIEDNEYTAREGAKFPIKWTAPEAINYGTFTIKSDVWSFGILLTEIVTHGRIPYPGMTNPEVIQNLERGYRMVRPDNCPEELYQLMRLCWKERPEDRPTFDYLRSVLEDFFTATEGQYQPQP

[3] = molecular target: Prostaglandin G/H synthase 1 (Homo sapiens) (UniProt P23219); experiment: Inhibition of human recombinant COX1 using arachidonic acid as substrate after 3 mins by fluorimetric analysis; parameters: scale not given: the % may be the effect or the level left
Mus musculus [4] = experiment: Hepatotoxicity in mouse assessed as effect on albumin level at 1 to 50 mg/kg, ip dosed daily for 1 month; format: toxicity, organism-based; conditions: in vivo; outline: as §1
[5] = molecular target: Inhibitor of nuclear factor kappa-B kinase subunit epsilon (Homo sapiens) (UniProt Q14164); experiment: Inhibition of human recombinant IKKepsilon using Ulight-FLGFTYVAP as substrate after 90 mins relative to control; parameters: scale not given: the % may be the effect or the level left
Sequence of Inhibitor of nuclear factor kappa-B kinase subunit epsilon (Homo sapiens) (Q14164 whole entry): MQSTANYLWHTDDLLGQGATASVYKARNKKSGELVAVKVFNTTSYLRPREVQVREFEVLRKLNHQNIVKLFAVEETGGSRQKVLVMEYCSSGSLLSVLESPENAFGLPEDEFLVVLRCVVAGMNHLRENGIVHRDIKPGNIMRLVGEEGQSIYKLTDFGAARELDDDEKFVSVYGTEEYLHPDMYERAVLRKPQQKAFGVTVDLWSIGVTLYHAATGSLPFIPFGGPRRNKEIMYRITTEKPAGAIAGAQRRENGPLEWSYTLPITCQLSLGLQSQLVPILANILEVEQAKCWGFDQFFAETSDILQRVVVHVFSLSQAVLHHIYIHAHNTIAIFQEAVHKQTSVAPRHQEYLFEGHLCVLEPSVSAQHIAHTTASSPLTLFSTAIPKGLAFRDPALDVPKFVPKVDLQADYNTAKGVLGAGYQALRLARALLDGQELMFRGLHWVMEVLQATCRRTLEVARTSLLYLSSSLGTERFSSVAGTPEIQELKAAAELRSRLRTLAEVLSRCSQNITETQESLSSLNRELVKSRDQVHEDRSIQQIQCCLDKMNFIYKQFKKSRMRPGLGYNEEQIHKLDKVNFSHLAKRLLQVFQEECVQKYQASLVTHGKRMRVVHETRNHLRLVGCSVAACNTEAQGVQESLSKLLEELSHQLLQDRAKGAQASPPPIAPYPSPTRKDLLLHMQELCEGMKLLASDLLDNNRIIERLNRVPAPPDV

Mus musculus [6] = experiment: Anti-inflammatory activity in poly(I:C)-induced airway inflammation C57BL/6 mouse model assessed as reduction in mKC expression in lung at 10 mg/kg, ip administered 1 day prior to poly(I:C) stimulation and redosed on day 2 followed by poly(I:C) stimulation; format: functional, organism-based
Outline: (§2)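 Male C57BL/6J mice, 12 weeks old, were given 10 mg/kg i.p. one day before stimulation. The next day they got a second dose, immediately followed by intranasal poly(I:C) (300 μg in 50 μL PBS) or PBS alone. Compound was taken up in DMSO and diluted in 10% hydroxypropyl β-cyclodextrin in PBS. Mice were euthanized one day later and lung tissue was collected for cytokine expression.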

[7] = molecular target: 3',5'-cyclic-AMP phosphodiesterase 4D (Homo sapiens) (UniProt Q08499); experiment: Displacement of [3H]cAMP from human recombinant PDE4D2 at 10 uM after 20 mins by scintillation counting analysis relative to control
[8] = molecular target: Cav1.2 (L-type calcium channel) (Rattus norvegicus, UniProt P22002); experiment: Displacement of [3H]nitrendipine from rat Cav1.2 (L-type) at 10 uM after 90 mins by scintillation counting analysis relative to control; conditions: probe [3H]nitrendipine, read-out: Activity
Sequence of Cav1.2 (L-type calcium channel) (P22002 whole entry): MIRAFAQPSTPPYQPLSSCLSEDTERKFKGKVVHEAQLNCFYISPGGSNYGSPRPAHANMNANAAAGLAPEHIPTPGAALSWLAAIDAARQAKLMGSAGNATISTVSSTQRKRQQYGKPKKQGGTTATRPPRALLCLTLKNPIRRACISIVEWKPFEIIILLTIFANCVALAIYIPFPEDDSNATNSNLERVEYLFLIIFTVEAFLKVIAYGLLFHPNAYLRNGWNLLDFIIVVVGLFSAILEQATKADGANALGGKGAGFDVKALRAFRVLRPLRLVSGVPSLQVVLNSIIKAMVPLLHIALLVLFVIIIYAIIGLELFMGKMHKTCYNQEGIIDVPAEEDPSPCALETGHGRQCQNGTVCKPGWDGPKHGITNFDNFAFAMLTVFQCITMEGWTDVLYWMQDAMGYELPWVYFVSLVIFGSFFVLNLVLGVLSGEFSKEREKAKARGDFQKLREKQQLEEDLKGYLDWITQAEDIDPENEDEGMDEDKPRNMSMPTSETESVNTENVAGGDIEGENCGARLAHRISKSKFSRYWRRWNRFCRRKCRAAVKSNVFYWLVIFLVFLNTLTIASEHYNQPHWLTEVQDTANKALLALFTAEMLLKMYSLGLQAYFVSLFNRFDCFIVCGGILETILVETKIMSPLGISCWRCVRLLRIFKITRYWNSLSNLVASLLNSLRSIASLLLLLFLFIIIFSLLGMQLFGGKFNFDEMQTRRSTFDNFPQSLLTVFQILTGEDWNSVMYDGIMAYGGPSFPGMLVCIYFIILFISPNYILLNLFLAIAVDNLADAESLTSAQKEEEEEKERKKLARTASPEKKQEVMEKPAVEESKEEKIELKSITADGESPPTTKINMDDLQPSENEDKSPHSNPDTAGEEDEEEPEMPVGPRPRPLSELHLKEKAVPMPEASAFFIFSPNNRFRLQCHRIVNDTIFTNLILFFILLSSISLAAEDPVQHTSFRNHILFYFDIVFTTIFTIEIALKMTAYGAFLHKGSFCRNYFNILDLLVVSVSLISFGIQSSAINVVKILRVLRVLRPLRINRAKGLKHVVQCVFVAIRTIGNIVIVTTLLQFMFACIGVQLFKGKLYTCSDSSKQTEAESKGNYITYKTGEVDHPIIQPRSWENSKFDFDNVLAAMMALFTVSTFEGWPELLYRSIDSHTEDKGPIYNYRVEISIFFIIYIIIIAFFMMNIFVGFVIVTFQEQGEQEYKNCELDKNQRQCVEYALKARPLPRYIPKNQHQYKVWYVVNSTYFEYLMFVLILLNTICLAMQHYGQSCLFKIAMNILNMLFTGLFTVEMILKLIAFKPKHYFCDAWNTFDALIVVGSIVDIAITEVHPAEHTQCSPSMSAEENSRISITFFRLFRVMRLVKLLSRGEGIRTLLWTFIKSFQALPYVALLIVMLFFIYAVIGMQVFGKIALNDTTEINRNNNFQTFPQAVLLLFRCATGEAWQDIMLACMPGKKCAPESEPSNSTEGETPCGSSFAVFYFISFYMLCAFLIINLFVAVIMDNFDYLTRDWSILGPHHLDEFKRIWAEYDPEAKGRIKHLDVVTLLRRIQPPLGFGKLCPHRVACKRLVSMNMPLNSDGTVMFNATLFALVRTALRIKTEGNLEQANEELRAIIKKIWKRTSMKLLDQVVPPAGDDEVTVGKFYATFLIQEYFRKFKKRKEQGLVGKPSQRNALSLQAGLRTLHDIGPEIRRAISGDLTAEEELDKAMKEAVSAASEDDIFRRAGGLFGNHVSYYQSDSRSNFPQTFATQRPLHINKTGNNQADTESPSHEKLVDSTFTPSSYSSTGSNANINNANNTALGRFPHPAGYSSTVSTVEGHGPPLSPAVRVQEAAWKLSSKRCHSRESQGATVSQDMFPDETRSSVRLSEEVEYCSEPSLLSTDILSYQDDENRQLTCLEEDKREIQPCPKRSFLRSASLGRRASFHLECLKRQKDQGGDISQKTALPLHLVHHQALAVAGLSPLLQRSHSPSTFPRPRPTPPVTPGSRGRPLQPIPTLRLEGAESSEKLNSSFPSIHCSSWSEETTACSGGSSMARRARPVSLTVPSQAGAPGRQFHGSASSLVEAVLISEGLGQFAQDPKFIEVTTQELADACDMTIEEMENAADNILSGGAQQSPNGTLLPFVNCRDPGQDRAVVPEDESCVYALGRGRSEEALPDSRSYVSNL

[9] = molecular target: Acetylcholinesterase (Homo sapiens) (UniProt P22303); experiment: Inhibition of human recombinant ACHE using acetylthiocholine as substrate after 30 mins by spectrophotometric relative to control; parameters: scale not given: the % may be the effect or the level left
Sequence of Acetylcholinesterase (Homo sapiens) (P22303 whole entry): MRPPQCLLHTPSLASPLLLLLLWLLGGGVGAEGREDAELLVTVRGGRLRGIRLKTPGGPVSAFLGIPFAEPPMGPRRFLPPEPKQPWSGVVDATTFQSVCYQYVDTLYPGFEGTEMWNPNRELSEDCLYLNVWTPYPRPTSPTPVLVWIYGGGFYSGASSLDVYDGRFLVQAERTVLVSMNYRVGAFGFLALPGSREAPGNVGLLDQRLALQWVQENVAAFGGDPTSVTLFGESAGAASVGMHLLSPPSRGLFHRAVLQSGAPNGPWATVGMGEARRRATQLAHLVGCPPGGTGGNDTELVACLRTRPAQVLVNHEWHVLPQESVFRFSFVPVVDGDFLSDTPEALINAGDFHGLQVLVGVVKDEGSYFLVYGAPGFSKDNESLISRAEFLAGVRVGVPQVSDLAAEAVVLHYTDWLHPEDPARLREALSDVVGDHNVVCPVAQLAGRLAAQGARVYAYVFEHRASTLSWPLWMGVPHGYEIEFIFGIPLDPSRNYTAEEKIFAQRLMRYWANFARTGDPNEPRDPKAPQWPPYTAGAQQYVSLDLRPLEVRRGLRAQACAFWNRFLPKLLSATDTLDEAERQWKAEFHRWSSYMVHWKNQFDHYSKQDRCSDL
Outline: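 Run within a commercial off-target panel of receptors and enzymes, with compound tested at a single concentration of 10 μM.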

[10] = molecular target: Beta-1 adrenergic receptor (Homo sapiens) (UniProt P08588); experiment: Displacement of [3H](-)CGP 12177 from human beta1 adrenoceptor at 10 uM after 60 mins by scintillation counting analysis relative to control
Sequence of Beta-1 adrenergic receptor (Homo sapiens) (P08588 whole entry, looked up): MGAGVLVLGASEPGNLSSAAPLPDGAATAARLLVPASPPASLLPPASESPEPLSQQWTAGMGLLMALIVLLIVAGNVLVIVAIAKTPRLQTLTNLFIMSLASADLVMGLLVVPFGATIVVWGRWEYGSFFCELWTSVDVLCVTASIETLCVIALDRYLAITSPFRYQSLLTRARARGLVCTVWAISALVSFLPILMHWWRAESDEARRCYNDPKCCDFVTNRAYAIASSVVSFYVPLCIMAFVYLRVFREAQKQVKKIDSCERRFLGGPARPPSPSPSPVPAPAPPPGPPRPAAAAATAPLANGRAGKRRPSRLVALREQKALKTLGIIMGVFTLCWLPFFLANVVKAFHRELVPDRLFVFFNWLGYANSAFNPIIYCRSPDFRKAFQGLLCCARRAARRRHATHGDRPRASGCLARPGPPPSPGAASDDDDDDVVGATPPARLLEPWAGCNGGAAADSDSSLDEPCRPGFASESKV

Mus musculus [11] = experiment: Anti-inflammatory activity in poly(I:C)-induced airway inflammation C57BL/6 mouse model assessed as reduction in mISG54 expression in lung at 10 mg/kg, ip administered 1 day prior to poly(I:C) stimulation and redosed on day 2 followed by poly(I:C) stimulation; format: functional, organism-based; outline: as §2
[12] = AUC (0 to t) in rat at 20 mg/kg, po; format: ADME, organism-based; conditions: in vivo
Mus musculus [13] = experiment: (§3) Anti-inflammatory activity in poly(I:C)-induced airway inflammation C57BL/6 mouse model assessed as reduction in neutrophils recruitment into bronchoalveolar lavage fluid at 10 mg/kg, ip administered 1 day prior to poly(I:C) stimulation and redosed on day 2 followed by poly(I:C) stimulation by trypan blue staining-based hemocytometric analysis; format: functional, organism-based
Mus musculus [14] = experiment: Anti-inflammatory activity in poly(I:C)-induced airway inflammation C57BL/6 mouse model assessed as reduction in mIL6 expression in lung at 10 mg/kg, ip administered 1 day prior to poly(I:C) stimulation and redosed on day 2 followed by poly(I:C) stimulation; format: functional, organism-based; outline: as §2
Mus musculus [15] = experiment: Anti-inflammatory activity in poly(I:C)-induced airway inflammation C57BL/6 mouse model assessed as reduction in mCIG5 expression in lung at 10 mg/kg, ip administered 1 day prior to poly(I:C) stimulation and redosed on day 2 followed by poly(I:C) stimulation; format: functional, organism-based; outline: as §2
[16] = molecular target: Neuronal acetylcholine receptor; alpha4/beta2 (Homo sapiens) (UniProt P17787+P43681); experiment: Binding affinity to neuronal alpha4beta2 (unknown origin) at 10 uM by antgonist radioligand assay relative to control; format: protein-complex assay
[17] = molecular target: Cannabinoid receptor 1 (Homo sapiens) (UniProt P21554); experiment: Displacement of [3H]CP 55940 from human recombinant CB1 receptor at 10 uM after 120 mins by scintillation counting analysis relative to control
[18] = molecular target: Histamine H1 receptor (Homo sapiens) (UniProt P35367); experiment: Displacement of [3H]pyrilamine from human recombinant histamine H1 receptor at 10 uM after 60 mins by scintillation counting analysis relative to control
[19] = molecular target: Muscarinic acetylcholine receptor M2 (Homo sapiens) (UniProt P08172); experiment: Displacement of [3H]AF-DX 384 from human recombinant M2 receptor at 10 uM after 60 mins by scintillation counting analysis relative to control
[20] = molecular target: Inhibitor of nuclear factor kappa-B kinase subunit alpha (Homo sapiens) (UniProt O15111); experiment: Inhibition of human recombinant IKKalpha using Ulight-IkappaB-alpha as substrate after 30 mins relative to control; parameters: scale not given: the % may be the effect or the level left
Mus musculus [21] = experiment: Toxicity in mouse assessed as effect on WBC levels at 1 to 50 mg/kg, ip dosed daily for 1 month; format: organism-based; conditions: in vivo
[22] = molecular target: Muscarinic acetylcholine receptor M3 (Homo sapiens) (UniProt P20309); experiment: Displacement of [3H]4-DAMP from human recombinant M3 receptor at 10 uM after 60 mins by scintillation counting analysis relative to control
[23] = Volume of distribution at steady state in rat at 10 mg/kg, iv; format: ADME, organism-based; conditions: in vivo, read-out: Vdss
Mus musculus [24] = experiment: as §3, with “total cells in” for “neutrophils recruitment into”; format: functional, organism-based
[25] = molecular target: Vasopressin V1a receptor (Homo sapiens) (UniProt P37288); experiment: Displacement of [3H]AVP from human recombinant V1a receptor at 10 uM after 60 mins by scintillation counting analysis relative to control
Sequence of Vasopressin V1a receptor (Homo sapiens) (P37288 whole entry, looked up): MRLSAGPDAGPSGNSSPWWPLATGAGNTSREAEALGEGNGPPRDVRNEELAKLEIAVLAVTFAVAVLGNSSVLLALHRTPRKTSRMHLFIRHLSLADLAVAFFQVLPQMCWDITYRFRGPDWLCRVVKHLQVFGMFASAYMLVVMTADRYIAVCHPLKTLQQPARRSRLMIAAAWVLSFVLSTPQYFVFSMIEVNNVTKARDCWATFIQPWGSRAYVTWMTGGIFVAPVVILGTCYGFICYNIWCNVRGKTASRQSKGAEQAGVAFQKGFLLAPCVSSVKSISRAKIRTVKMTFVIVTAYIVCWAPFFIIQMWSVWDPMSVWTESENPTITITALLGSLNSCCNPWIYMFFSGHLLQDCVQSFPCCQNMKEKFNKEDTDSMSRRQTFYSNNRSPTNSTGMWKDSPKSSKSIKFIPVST

[26] = molecular target: 5-hydroxytryptamine receptor 3A (Homo sapiens) (UniProt P46098); experiment: Displacement of [3H]BRL 43694 from human recombinant 5-HT3 receptor at 10 uM after 120 mins by scintillation counting analysis relative to control
hERG (KCNH2) = hERG (KCNH2) (Homo sapiens, UniProt Q12809); experiment: Displacement of [3H]Dofetilide from human ERG at 10 uM after 60 mins by scintillation counting analysis relative to control; conditions: probe [3H]Dofetilide, read-out: Activity
Rattus norvegicus = species on record: Rattus norvegicus; experiment: Displacement of [3H]flunitrazepam from rat brain central BZD at 10 uM after 60 mins by radioligand binding assay relative to control
[27] = Cmax in rat at 20 mg/kg, po; format: ADME, organism-based; parameters: dose 20 mg/kg, route oral; conditions: in vivo
[28] = Half life in rat at 10 mg/kg, iv; format: ADME, organism-based; conditions: in vivo
Mus musculus [29] = experiment: Toxicity in mouse assessed as effect on nuetrophils level at 1 to 50 mg/kg, ip dosed daily for 1 month; format: organism-based; conditions: in vivo

Cc1cc(/N=N/c2ccc(S(=O)(=O)NC3CCCC3)cc2)c(N)cc1O
Activity (Mus musculus [1]): Non-Toxic | Activity [2]: -20.6% | Activity [3]: 28.2 to 41.6% | Activity (Mus musculus [4]): Non-Toxic | Activity [5]: -26.2% | Activity (Mus musculus [6]): Active | Activity [7]: 39.4% | inhibition at […], 10 µM [8]: 42% | Activity [9]: 11.7% | Activity [10]: 7.4% | Activity (Mus musculus [11]): Active | AUC(0-t) [12]: 104 ng·h/mL | Activity (Mus musculus [13]): Active | Activity (Mus musculus [14]): Active | Activity (Mus musculus [15]): Active | Activity [16]: -2.9% | Activity [17]: 24.7% | Activity [18]: 7.1% | Activity [19]: 21.6% | Activity [20]: -14.2% | Activity (Mus musculus [21]): Non-Toxic | Activity [22]: 4.8% | Vd [23]: 1.12 L/kg | Activity (Mus musculus [24]): Active | Activity [25]: 32.4% | Activity [26]: -12.9% | inhibition at 1 h, 10 µM (hERG (KCNH2)): 23.6% | Activity (Rattus norvegicus): 8.3% | Cmax [27]: 36 ng/mL | half-life [28]: 49.8 min | Activity (Mus musculus [29]): Non-Toxic
